Data on eleven compounds can be found in ChEMBL document CHEMBL3259606, “Discovery of novel inhibitors targeting the macrophage migration inhibitory factor via structure-based virtual screening and bioassays” (J Med Chem, 2014).

The target of experiment [1] is T1, Macrophage migration inhibitory factor (Homo sapiens) (UniProt P14174).
T1 sequence (whole entry): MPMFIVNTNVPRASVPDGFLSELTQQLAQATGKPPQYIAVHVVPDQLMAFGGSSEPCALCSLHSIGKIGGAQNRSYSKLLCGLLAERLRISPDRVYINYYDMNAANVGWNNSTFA
Description: (§1) Inhibition of recombinant human MIF tautomerase activity expressed in Escherichia coli using L-dopachrome methyl ester as substrate incubated for 30 mins prior to substrate addition measured for 3 mins.

For experiment [2], the target named is T1, Macrophage migration inhibitory factor (Homo sapiens). Description: Inhibition of recombinant MIF (unknown origin)-induced mouse RAW264.7 cell chemotactic migration at 20 uM preincubated for 30 mins followed by macrophage addition measured every 15 mins for 4 hrs relative to control. The essentials: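 Recombinant MIF with or without compound placed in the lower chamber of a CIM-16 plate 30 min before RAW 264.7 cells (20,000/well, serum-free medium) added to the upper chamber. Impedance-based migration on xCELLigence RTCA-DP read every 15 min for 4 h. Heat-inactivated MIF as negative control; % of MIF-alone migration; mean ± SD, n = 3.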

The target is the same in experiment [3]. Kind of experiment: Inhibition of recombinant MIF (unknown origin)-induced ERK1/2 phosphorylation in mouse RAW264.7 cells at 20 uM preincubated for 30 mins followed by protein addition measured after 20 mins by Western blot analysis relative to control. It is filed as cell-based. Put shortly:
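RAW 264.7 cells given compound 30 min before MIF (0.1 μg/mL). Lysates taken 20 min after stimulation, separated on 12% SDS-PAGE and immunoblotted for phospho-ERK1/2 and total ERK1/2 (loading control), ECL detection. Densitometry expressed as % of MIF-alone band intensity.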
Background: In western blotting, separated proteins are transferred to a membrane and probed.

For experiment [4], the system named is RAW264.7. Description: Antiinflammatory activity in mouse RAW264.7 cells assessed as inhibition of LPS-induced nitrite production at 40 uM after 24 hrs by Griess assay. In kind it is functional, cell-based. Put shortly:
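RAW 264.7 macrophages (DMEM, 5% heat-inactivated FBS, 37 °C, 5% CO2) incubated 24 h with 0.1 μg/mL LPS with or without compound; nitrite in supernatant by Griess reagent. Mean ± SD, n = 3, representative of three independent experiments.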
In general terms: Griess reagent forms a coloured azo dye with nitrite.

Experiment [5] concerns the target T2, Macrophage migration inhibitory factor (Homo sapiens, UniProt P14174).
T2 sequence (P14174 whole entry): T1 sequence (whole entry)
Described as §1.

Experiment [6] deals with T1, Macrophage migration inhibitory factor (Homo sapiens). Kind of experiment: Inhibition of recombinant MIF (unknown origin)-mediated glucocorticoid overriding activity in LPS-stimulated mouse RAW264.7 cells assessed as inhibition of dexamethasone-induced intracellular nitric oxide production at 20 uM preincubated for 30 mins followed by LPS challenge measured at 16 hrs by Griess assay relative to control. It is filed as cell-based. Put shortly: (§2)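 RAW 264.7 cells, 5 × 10^4/well in triplicate, pretreated 30 min with dexamethasone (0.1 μM) plus recombinant MIF (0.2 μM) with or without compound, then stimulated with LPS (0.1 μg/mL). TNF-α in supernatant by sandwich ELISA at 4 h; NO in supernatant by Griess reagent at 16 h. Mean ± SD, n = 3, three independent experiments.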

Experiment [7] shares this target. Description: Inhibition of recombinant MIF (unknown origin)-mediated glucocorticoid overriding activity in LPS-stimulated mouse RAW264.7 cells assessed as inhibition of dexamethasone-induced intracellular TNF-alpha production at 20 uM preincubated for 30 mins followed by LPS challenge measured at 4 hrs by ELISA relative to control. In kind it is cell-based. Put shortly: as §2
(In general: ELISA stands for enzyme-linked immunosorbent assay.)

Activity calls are given as the source filed them. The calls are words filed in the database; no cut-off is given here.

As for `COc1cc(-c2nc3ccccc3s2)cc(Br)c1OCC(=O)O`, the inhibition (as a rule, the relative decrease from the control value, in per cent) was “Dose-dependent effect” in experiment [1], 83% in experiment [2] and 55% in experiment [3]. The inhibition entry in experiment [4] is “Active”.
With `O=C(Nc1ccccc1C(=O)O)c1cc(S(=O)(=O)Nc2ccc(F)cc2)ccc1Cl`, the IC50 (usually the concentration at which inhibition is half-maximal) in experiment [5] is 74.5 µM.
Still for that read-out and setting: next, `COc1cc(-c2nc3sc4c(c3c(=O)[nH]2)CCCC4)cc(Br)c1OCC(=O)O`: 22.6 µM.
With `O=C(O)c1cccc(NC(=S)NC(=O)c2ccc(-c3ccccc3)cc2)c1`, the figures for the inhibition result in experiment [1], in experiment [2] and in experiment [3] were “Dose-dependent effect”, 52% and 43%, respectively. The inhibition result in experiment [4] is “Active”.
In the case of `COc1ccc(C(=O)O)cc1NC(=S)NC(=O)c1cc2ccccc2o1`, the inhibition entry in experiment [1] is “Dose-dependent effect”; in experiment [6], 131%; in experiment [3], 59%; in experiment [7], 131%. In addition, in experiment [4], the inhibition entry is “Active”.
Turning to `O=C(O)CCC(=O)Nc1nc(-c2cc3ccccc3oc2=O)cs1`, the IC50 in experiment [5] amounted to 102 µM.
On the same count and under the same terms, next, `Cc1c(CCC(=O)O)c(=O)oc2cc(OCc3ccccc3Br)ccc12`: 23.1 µM; `COc1ccc2c3c(c(=O)oc2c1OCC(=O)O)CCCC3`: 25.8 µM.
As for `COC(=O)C[C@H]1CC(c2ccc(O)cc2)=NO1`, the inhibition entry was “Dose-dependent effect” in experiment [1], 128% in experiment [6] and 128% in experiment [7]. In addition, the fold change (FC) in experiment [2] turned out to be 2.2. In addition, in experiment [3], the inhibition result is “Active”.
Regarding `O=C(O)C[C@@H](Cc1ccccc1)c1ccco1`, the IC50 in experiment [5] was 85.6 µM.
As for `COc1ccc(-c2cc(C)nc(SCc3cccc(C(=O)O)c3)n2)cc1`, the IC50 in experiment [5] came out at 45.5 µM.
